Measurements as given in ChEMBL document CHEMBL2163203, “Conformationally-locked N-glycosides with selective β-glucosidase inhibitory activity: identification of a new non-iminosugar-type pharmacological chaperone for Gaucher disease” (J Med Chem, 2012).
Activity calls are given as the source filed them. The calls are words filed in the database; no cut-off is given here.

Key:
Penicillium decumbens = test: Inhibition of Penicillium decumbens naringinase at 2 mM after 10 to 30 mins by spectrophotometric analysis
Summary of the method: (§1)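 Enzyme added to substrate with or without inhibitor in phosphate buffer (phosphate–citrate for α-/β-mannosidase and amyloglucosidase) at each enzyme's optimal pH; 10–30 min at 37 °C (55 °C amyloglucosidase), aiming at 10–20% conversion. Stopped with 1 M Na₂CO₃, A405; trehalase stopped by heating, GLC-Trinder added, A492. Ki from Lineweaver–Burk and double-reciprocal analysis, substrate near Km.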

[1] = target: T1, Lysosomal acid glucosylceramidase (Homo sapiens) (UniProt P04062); test: Inhibition of human beta-glucocerebrosidase at 100 uM relative to control; settings: values are per cent of control
T1 sequence (whole entry): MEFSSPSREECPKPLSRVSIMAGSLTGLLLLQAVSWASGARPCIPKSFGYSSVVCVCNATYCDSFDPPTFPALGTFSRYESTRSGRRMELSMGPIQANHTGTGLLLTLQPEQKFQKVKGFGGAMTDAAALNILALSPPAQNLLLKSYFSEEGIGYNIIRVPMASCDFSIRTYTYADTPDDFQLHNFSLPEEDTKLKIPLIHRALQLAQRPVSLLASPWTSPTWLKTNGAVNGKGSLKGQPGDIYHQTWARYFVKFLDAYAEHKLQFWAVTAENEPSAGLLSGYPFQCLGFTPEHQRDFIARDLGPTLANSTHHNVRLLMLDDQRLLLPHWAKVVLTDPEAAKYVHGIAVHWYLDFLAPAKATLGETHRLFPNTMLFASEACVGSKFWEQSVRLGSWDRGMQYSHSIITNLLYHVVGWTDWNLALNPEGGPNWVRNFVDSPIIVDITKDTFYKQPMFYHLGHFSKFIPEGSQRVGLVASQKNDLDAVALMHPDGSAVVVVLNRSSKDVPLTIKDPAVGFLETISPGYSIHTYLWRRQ

[2] = target: T2, Uncharacterized protein (Sus scrofa) (UniProt I3LIR5); test: Inhibition of pig trehalase isolated from kidney using alpha,alpha'-trehalose as substrate at 2 mM after 10 to 30 mins by spectrophotometric analysis; summary of the method: as §1
T2 sequence (whole entry): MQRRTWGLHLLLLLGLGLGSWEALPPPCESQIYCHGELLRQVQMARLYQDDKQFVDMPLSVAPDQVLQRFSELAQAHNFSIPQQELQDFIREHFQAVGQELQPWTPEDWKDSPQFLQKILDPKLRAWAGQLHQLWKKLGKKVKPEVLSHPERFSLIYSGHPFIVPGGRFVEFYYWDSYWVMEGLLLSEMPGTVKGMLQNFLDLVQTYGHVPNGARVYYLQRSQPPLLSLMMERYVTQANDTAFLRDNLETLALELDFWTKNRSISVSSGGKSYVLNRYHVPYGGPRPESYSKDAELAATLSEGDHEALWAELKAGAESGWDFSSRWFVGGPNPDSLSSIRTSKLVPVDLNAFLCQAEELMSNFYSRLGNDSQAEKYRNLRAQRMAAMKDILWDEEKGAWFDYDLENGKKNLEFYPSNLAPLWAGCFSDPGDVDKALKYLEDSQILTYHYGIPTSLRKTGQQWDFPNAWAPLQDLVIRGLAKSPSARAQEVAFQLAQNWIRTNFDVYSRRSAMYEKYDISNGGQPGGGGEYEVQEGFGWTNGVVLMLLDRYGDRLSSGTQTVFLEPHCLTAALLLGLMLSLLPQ

Canavalia ensiformis = test: Inhibition of jack bean alpha-mannosidase at 2 mM after 10 to 30 mins by spectrophotometric analysis; summary of the method: as §1
Saccharomyces cerevisiae [3] = test: Inhibition of yeast isomaltase at 2 mM after 10 to 30 mins by spectrophotometric analysis; summary of the method: as §1
Prunus dulcis = test: Inhibition of almond beta-glucosidase at 2 mM after 10 to 30 mins by spectrophotometric analysis; summary of the method: as §1
Helix pomatia = test: Inhibition of Helix pomatia beta-mannosidase at 2 mM after 10 to 30 mins by spectrophotometric analysis; summary of the method: as §1
Saccharomyces cerevisiae [4] = test: Inhibition of yeast alpha-glucosidase using at 2 mM after 10 to 30 mins by spectrophotometric analysis; summary of the method: as §1
[5] = Competitive inhibition of bovine beta-glucosidase isolated from liver after 10 to 30 mins by Lineweaver-Burk plot analysis; parameters: species or system Bos taurus; summary of the method: as §1
[6] = target: Alpha-galactosidase (Coffea arabica) (UniProt Q42656); test: Inhibition of green coffee alpha galactosidase at 2 mM after 10 to 30 mins by spectrophotometric analysis; summary of the method: as §1
Sequence of Alpha-galactosidase (Coffea arabica) (Q42656 16-378 limits assumed): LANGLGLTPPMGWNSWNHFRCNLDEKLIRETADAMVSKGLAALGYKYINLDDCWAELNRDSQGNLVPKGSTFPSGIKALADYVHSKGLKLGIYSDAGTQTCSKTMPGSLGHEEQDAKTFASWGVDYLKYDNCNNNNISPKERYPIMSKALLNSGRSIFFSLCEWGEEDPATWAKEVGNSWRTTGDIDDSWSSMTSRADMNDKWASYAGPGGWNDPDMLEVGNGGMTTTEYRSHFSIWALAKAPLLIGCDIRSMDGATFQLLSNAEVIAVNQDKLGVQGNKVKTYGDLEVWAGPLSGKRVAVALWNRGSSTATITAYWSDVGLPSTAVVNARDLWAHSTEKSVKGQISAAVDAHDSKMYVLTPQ

[7] = target: Beta-galactosidase (Escherichia coli) (UniProt Q8VNN2); test: Inhibition of Escherichia coli beta galactosidase at 2 mM after 10 to 30 mins by spectrophotometric analysis; summary of the method: as §1
Sequence of Beta-galactosidase (Escherichia coli) (Q8VNN2 whole entry, looked up): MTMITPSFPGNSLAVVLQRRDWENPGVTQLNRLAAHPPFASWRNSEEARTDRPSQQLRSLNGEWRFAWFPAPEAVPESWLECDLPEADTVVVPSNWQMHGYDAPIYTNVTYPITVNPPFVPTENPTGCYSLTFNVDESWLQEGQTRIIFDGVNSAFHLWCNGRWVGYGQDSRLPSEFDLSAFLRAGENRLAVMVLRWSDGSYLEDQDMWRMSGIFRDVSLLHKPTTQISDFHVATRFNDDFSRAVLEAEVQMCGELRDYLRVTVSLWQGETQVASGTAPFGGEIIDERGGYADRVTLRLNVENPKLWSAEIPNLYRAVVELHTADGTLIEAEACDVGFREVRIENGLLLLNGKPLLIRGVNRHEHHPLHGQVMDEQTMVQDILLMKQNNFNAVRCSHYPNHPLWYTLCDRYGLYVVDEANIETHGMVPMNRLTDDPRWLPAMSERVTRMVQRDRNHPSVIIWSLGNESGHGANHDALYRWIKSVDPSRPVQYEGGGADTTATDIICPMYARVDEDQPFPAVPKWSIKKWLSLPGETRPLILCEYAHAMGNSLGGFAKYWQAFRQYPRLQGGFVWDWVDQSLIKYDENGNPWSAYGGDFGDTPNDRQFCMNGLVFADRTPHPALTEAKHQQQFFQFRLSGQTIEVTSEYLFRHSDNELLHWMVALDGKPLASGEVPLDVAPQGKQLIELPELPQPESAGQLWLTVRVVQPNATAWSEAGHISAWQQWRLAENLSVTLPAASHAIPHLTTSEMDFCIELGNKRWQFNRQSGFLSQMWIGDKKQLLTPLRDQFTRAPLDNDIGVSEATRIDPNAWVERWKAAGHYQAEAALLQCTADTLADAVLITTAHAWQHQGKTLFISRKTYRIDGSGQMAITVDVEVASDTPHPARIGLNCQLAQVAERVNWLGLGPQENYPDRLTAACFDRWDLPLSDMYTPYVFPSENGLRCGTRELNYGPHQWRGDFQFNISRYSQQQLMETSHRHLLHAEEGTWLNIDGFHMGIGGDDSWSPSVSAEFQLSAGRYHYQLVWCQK

Aspergillus niger = test: Inhibition of Aspergillus niger amyloglucosidase at 2 mM after 10 to 30 mins by spectrophotometric analysis; summary of the method: as §1

SMILES | inhibition (Penicillium decumbens) | residual activity [1] [%] | inhibition [2] | inhibition (Canavalia ensiformis) | inhibition (Saccharomyces cerevisiae [3]) | inhibition (Prunus dulcis) | inhibition (Helix pomatia) | inhibition (Saccharomyces cerevisiae [4]) | Ki [5] [µM] | inhibition [6] | inhibition [7] | inhibition (Aspergillus niger)
C=CCSC1=N[C@H]2O[C@H](CO)[C@@H](O)[C@H](O)[C@H]2O1 | inactive | 97 | inactive | inactive | inactive | inactive | inactive | inactive | 220 | inactive | inactive | inactive
CCCCCCCCCCCCCCCCSC1=N[C@H]2O[C@H](CO)[C@@H](O)[C@H](O)[C@H]2O1 | inactive | 86 | inactive | inactive | inactive | inactive | inactive | inactive | 52 | inactive | inactive | inactive
O=C(NCCCCCCSC1=N[C@H]2O[C@H](CO)[C@@H](O)[C@H](O)[C@H]2O1)C12CC3CC(CC(C3)C1)C2 | inactive | 91 | inactive | inactive | inactive | inactive | inactive | inactive | 230 | inactive | inactive | inactive
CCCCCCCCSC1=N[C@H]2O[C@H](CO)[C@@H](O)[C@H](O)[C@H]2O1 | inactive | 91 | inactive | inactive | inactive | inactive | inactive | inactive | 280 | inactive | inactive | inactive
CCCCCCCSC1=N[C@H]2O[C@H](CO)[C@@H](O)[C@H](O)[C@H]2O1 | inactive | 91 | inactive | inactive | inactive | inactive | inactive | inactive | 310 | inactive | inactive | inactive
CCCCSC1=N[C@H]2O[C@H](CO)[C@@H](O)[C@H](O)[C@H]2O1 | inactive | 92 | inactive | inactive | inactive | inactive | inactive | inactive | 580 | inactive | inactive | inactive
CCCCCCCCCCCCSC1=N[C@H]2O[C@H](CO)[C@@H](O)[C@H](O)[C@H]2O1 | inactive | 87 | inactive | inactive | inactive | inactive | inactive | inactive | 73 | inactive | inactive | inactive
OC[C@H]1O[C@@H]2N=C(SCc3ccccc3)O[C@@H]2[C@@H](O)[C@@H]1O | inactive | 88 | inactive | inactive | inactive | inactive | inactive | inactive | 210 | inactive | inactive | inactive
